From ChEMBL document CHEMBL4428062, “Human Toll-like Receptor (TLR) 8-Specific Agonistic Activity in Substituted Pyrimidine-2,4-diamines” (J Med Chem, 2016) come the findings set out here.

Assay [1] addresses T1, Toll-like receptor 8 (Homo sapiens) (UniProt Q9NR97).
T1 sequence (whole entry): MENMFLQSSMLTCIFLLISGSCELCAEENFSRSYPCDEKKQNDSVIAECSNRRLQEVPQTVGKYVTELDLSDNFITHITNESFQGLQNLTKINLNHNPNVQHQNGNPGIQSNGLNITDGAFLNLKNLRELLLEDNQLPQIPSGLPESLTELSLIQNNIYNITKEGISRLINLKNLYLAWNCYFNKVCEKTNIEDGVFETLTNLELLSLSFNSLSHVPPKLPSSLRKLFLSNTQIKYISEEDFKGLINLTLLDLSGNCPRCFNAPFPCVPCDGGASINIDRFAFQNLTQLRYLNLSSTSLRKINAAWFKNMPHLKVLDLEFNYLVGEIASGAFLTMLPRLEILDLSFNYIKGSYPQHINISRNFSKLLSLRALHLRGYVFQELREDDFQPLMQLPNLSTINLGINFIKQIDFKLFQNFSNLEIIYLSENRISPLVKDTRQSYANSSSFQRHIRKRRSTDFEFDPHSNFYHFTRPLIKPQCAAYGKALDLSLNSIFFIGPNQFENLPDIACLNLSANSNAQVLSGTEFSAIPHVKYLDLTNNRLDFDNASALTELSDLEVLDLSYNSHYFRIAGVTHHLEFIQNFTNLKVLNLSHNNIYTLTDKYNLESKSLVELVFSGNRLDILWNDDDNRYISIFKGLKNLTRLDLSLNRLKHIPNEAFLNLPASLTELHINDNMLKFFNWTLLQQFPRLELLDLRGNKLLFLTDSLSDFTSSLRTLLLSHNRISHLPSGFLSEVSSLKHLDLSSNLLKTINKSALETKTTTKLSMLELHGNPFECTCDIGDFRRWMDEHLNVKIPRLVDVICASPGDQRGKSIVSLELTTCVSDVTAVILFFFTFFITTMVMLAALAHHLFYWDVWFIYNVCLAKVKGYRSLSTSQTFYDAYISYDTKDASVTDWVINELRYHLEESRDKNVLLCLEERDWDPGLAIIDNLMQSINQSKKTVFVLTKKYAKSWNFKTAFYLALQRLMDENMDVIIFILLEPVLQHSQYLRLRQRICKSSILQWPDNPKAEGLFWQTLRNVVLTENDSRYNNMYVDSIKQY
Put plainly: Agonist activity at TLR8 in human PBMC assessed as induction of IL-8 levels after 16 hrs by immunoassay. The method in brief: (§1)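 Freshly isolated human PBMC from venipuncture blood (informed consent), 10^5 cells/well, stimulated 16 h with graded concentrations of compound. Supernatants collected by centrifugation and cytokines quantified in duplicate with a multiplexed cytokine/chemokine magnetic bead array.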

Assay [2] concerns the target T1, Toll-like receptor 8 (Homo sapiens). Put plainly: Agonist activity at TLR8 in human PBMC assessed as Th1-biased stimulatory activity measured as IFNgamma release after 16 hrs by immunoassay. Put shortly:
as §1

For assay [3], the target named is Toll-like receptor 5 (Homo sapiens) (UniProt O60602). The assay can be described thus: Agonist activity at human TLR5 expressed in HEK293 cells assessed as induction of NF-kappaB activity by secreted alkaline phosphatase reporter gene assay. The class given is cell-based. Put shortly: (§2)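 HEK293 reporter lines stably co-transfected with the respective human TLR and an NF-κB/AP-1-driven secreted alkaline phosphatase gene, kept in selection medium. About 10^5 cells/ml were incubated with graded concentrations of stimuli. Supernatant sAP was read spectrophotometrically at 620 nm using a chromogenic substrate in detection medium. EC50 was taken as the arithmetic mean of quadruplicate samples.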
On the technique in general: Reporter assays use an easily measured gene product as a stand-in for the process of interest.

Assay [4] has as its target T2, Toll-like receptor 7 (Homo sapiens) (UniProt Q9NYK1).
T2 sequence (whole entry): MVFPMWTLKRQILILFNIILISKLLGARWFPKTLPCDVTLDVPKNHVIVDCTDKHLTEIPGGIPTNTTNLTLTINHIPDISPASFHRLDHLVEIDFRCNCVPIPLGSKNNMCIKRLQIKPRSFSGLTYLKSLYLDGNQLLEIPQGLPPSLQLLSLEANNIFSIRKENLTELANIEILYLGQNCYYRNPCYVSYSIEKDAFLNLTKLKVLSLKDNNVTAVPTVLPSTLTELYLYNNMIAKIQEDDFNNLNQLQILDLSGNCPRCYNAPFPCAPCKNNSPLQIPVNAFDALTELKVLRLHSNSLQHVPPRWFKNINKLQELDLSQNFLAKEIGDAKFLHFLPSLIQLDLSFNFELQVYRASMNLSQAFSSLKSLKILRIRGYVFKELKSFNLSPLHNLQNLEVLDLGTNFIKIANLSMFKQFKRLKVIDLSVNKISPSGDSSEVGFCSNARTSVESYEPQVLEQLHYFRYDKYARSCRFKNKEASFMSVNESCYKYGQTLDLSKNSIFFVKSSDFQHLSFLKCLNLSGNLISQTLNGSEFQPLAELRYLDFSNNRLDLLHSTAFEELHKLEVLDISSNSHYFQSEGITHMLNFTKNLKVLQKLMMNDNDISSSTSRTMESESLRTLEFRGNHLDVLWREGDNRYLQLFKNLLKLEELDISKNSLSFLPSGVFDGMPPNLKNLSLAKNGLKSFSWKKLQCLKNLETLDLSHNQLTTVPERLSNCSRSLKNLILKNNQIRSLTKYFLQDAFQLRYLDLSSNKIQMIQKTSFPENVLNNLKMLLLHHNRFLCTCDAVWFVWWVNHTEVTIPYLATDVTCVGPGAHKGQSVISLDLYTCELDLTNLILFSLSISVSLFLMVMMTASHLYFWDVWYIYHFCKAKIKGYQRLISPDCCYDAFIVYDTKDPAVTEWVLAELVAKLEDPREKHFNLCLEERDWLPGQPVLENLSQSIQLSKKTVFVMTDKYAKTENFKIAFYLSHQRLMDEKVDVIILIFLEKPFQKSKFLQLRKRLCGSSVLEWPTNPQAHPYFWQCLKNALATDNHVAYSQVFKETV
The assay can be described thus: Agonist activity at human TLR7 expressed in HEK293 cells assessed as induction of NF-kappaB activity by secreted alkaline phosphatase reporter gene assay. The class given is cell-based. The method in brief:
as §2

Assay [5] has as its target Toll-like receptor 2 (Homo sapiens) (UniProt O60603). The assay can be described thus: Agonist activity at human TLR2 expressed in HEK293 cells assessed as induction of NF-kappaB activity by secreted alkaline phosphatase reporter gene assay. The class given is cell-based. The method in brief: as §2
Assay [6] concerns the target T1, Toll-like receptor 8 (Homo sapiens). The assay can be described thus: Agonist activity at TLR8 in human PBMC assessed as induction of IL-1beta levels after 16 hrs by immunoassay. Put shortly: as §1
The target in assay [7] is T3, Toll-like receptor 8 (Homo sapiens, UniProt Q9NR97).
T3 sequence (Q9NR97 whole entry): T1 sequence (whole entry)
The assay can be described thus: Agonist activity at human TLR8 expressed in HEK293 cells assessed as induction of NF-kappaB activity by secreted alkaline phosphatase reporter gene assay. The class given is cell-based. Put shortly:
as §2

Assay [8] has as its target T1, Toll-like receptor 8 (Homo sapiens). The assay can be described thus: Agonist activity at TLR8 in human monocytes assessed as upregulation of CD80 after 16 hrs by flow cytometry. The class given is cell-based. The method in brief: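 Heparin-anticoagulated healthy-donor whole blood added to serial compound dilutions, 37 °C for 16 h, DMSO negative control. Stained with CD14-FITC, CD40-APC, CD80-PE-Cy7 and CD86-V450 (2.5 µg each, 4 °C, dark, 60 min). Erythrocytes lysed, leukocytes fixed, washed, then flow cytometry on 200,000 gated events. Monocytes gated as CD14+, CD80 read as MFI, means of duplicates.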
(Flow cytometry measures light scatter and fluorescence of single cells or particles in a stream.)

Activity calls are given as the source filed them. The rule behind the calls is not given here.

Toll-like receptor 2 (Homo sapiens), sequence (O60603 whole entry): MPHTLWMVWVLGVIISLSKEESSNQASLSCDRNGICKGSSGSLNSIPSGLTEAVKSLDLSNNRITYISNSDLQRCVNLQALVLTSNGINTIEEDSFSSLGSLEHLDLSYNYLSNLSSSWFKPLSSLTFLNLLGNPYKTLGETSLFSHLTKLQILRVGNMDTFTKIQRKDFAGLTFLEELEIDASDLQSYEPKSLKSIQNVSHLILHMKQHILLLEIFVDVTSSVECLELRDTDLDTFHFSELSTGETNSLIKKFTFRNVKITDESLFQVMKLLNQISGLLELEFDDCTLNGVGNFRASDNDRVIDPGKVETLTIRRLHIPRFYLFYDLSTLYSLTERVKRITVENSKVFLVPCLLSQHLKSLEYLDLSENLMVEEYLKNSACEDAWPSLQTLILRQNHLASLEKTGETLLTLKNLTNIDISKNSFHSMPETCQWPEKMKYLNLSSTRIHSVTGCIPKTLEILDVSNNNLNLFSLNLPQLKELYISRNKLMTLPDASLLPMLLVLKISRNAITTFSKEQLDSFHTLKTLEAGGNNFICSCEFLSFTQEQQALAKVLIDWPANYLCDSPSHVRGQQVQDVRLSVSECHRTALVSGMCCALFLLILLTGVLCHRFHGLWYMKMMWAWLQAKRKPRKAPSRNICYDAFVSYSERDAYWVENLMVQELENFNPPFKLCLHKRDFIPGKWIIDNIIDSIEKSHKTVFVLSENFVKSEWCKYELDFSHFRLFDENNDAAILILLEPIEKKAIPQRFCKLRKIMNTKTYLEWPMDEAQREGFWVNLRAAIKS
Toll-like receptor 5 (Homo sapiens), sequence (O60602 whole entry): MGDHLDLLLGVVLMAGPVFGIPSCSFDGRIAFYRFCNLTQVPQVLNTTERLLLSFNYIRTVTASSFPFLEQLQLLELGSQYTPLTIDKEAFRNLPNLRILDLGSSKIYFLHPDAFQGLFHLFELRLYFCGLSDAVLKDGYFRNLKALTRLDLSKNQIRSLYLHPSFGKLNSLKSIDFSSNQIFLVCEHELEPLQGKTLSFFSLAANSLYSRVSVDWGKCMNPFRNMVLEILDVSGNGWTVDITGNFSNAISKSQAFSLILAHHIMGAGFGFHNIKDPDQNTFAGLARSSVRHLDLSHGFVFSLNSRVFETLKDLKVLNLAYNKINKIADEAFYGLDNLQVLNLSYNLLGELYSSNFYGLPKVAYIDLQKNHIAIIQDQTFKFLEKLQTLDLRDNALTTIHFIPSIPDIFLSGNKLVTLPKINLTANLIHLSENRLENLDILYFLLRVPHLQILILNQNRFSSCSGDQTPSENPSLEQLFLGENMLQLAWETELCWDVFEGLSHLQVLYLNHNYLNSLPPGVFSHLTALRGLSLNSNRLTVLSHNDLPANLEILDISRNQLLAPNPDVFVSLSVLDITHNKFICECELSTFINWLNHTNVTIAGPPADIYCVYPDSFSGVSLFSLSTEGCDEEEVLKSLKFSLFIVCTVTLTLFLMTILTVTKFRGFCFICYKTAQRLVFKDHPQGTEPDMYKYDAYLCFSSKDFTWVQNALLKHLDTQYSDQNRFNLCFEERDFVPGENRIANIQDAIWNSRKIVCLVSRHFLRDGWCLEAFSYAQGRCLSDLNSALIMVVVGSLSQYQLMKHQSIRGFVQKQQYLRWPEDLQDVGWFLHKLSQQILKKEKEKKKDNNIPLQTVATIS

Regarding `CCCCNc1nc(N)nc(-c2ccccc2)c1CCCCN`, the outcome in assay [1], in assay [2], in assay [3], in assay [4], in assay [5] and in assay [6] was inactive.
For the molecule `CCCCNc1cc(-c2ccccc2)nc(N)n1`, the outcome in assay [1], in assay [2], in assay [3], in assay [4], in assay [5] and in assay [6] was inactive. Moreover, in assay [7], the EC50 (commonly the concentration at which the effect is half-maximal) turned out to be 6700 nM.
For the molecule `CCCCNc1nc(N)nc(C)c1CCCCN`, the outcome in assay [1], in assay [3], in assay [4], in assay [5] and in assay [6] was inactive. Further, in assay [2], the outcome was Active. For the same molecule, the EC50 in assay [7] was found to be 300 nM. In addition, in assay [8], the Activity turned out to be 1.5 µM.
Regarding `CCCCNc1nc(N)nc(C)c1I`, the outcome in assay [1], in assay [2] and in assay [6] was Active. Besides, the outcome in assay [3], in assay [4] and in assay [5] was inactive. Also, in assay [7], the EC50 stood at 1640 nM. Further, the Activity in assay [8] worked out at 5 µM.
Consider `CCCCCn1c(N)nc2c(C)cccc21`, for which the outcome in assay [1] and in assay [6] was Active. The result in assay [3], in assay [4] and in assay [5] was inactive. Also, in assay [7], the EC50 stood at 1800 nM. In addition, in assay [8], the Activity stood at 14 µM.
